The target in the first assay is T1, Gamma-butyrobetaine dioxygenase (Homo sapiens, UniProt O75936).
T1 sequence (O75936 whole entry): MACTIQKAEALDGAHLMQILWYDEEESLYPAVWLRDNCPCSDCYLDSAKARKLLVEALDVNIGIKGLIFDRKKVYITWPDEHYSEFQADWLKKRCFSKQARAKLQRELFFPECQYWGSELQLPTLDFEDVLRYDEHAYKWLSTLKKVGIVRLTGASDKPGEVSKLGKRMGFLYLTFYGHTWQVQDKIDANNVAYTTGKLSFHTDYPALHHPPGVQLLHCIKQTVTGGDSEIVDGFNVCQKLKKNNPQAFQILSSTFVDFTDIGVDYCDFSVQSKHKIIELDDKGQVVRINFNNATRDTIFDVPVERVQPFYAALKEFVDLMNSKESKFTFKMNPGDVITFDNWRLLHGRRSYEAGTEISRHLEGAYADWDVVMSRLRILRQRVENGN
The experiment in a line: Inhibition of human recombinant BBOX expressed in Saccharomyces cerevisiae AH22 assessed as formation of carnitine from gamma-butyrobetaine preincubated for 15 mins measured after 30 mins by UPLC-MS/MS analysis. An outline of the steps: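 His-tagged BBOX purified by Ni affinity, desalting and Mono Q; tag cut with TEV. Assay (0.2 mL) held 20 mM K phosphate pH 7.0, 20 mM KCl, 3 mM 2-oxoglutarate, 0.25 mM Fe(II), 10 mM ascorbate, catalase and 0.6 μg enzyme. Screen at 100 or 1000 μM, then 6–8 concentrations. GBB 200 μM added after preincubation, 37 °C; stopped with cold acetonitrile/methanol. Logistic-fit IC50, mean ± SD of three experiments.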
By IC50 is commonly meant the midpoint of a concentration-inhibition curve. `C[N+](C)(CCN)NCCC(=O)[O-]`: the IC50 is over 1000 µM.
Regarding `CCC[N+](C)(C)N(C)CCC(=O)[O-]`, the IC50 came to 3.1 µM.
Turning to `C[N+](C)(CCl)CCCC(=O)[O-]`, the IC50 was 268 µM.
On to `C[N+](C)(CCO)NCCC(=O)[O-]`, for which the IC50 turned out to be 1000 µM.
As for `CC(CCC(=O)[O-])[N+](C)(C)C` (stereo not given), the IC50 was found to be 343 µM.
On the same count and under the same terms, with `CC[N+](C)(CC)CCCC(=O)[O-]` the figure was 100 µM; with `C[N+](C)(C)CCCS(=O)(=O)[O-]`, 1.7 µM.
As to `C[N+](C)(CCCl)NCCC(=O)O`, the IC50 came out at 10.2 µM.
Take `C=C[N+](C)(C)NCCC(=O)[O-]`: the IC50 is 6.8 µM.
As to `C[N+](C)(C)C/C=C/C(=O)[O-]`, the IC50 is 3.8 µM.
Take `C[N+](C)(C)NCCP(=O)(O)O`: the IC50 stood at 117 µM.
Same read-out and setting: with `C[N+](C)(CCCC(=O)[O-])C1CCC1` the figure was 0.81 µM; with `CCC[N+](C)(C)CCCC(=O)[O-]`, over 1000 µM.
Consider `C[N+](C)(CCCC(=O)[O-])CC1CC1`, for which the IC50 was over 1000 µM.
The same measure, in the same setting: with `C[N+](C)(C)NCCS(=O)(=O)[O-]` the figure was 87 µM; with `COC[N+](C)(C)CCCC(=O)[O-]`, over 1000 µM; with `O=C(O)CCCN1CCCC1`, 1000 µM.
In the case of `C[N+](C)(CCO)CCCC(=O)[O-]`, the IC50 was 1000 µM.
`C=CC[N+](C)(C)CCCC(=O)[O-]`: the IC50 was 2.7 µM.
Take `C=C[N+](C)(C)CCCC(=O)[O-]`: the IC50 was 127 µM.
In the case of `C[N+](C)(CCCC(=O)[O-])C1CC1`, the IC50 was determined as 2.1 µM.
The same measure, in the same setting: with `CC[N+](C)(C)CCCC(=O)[O-]` the figure was 3.3 µM; with `C=CC[N+](C)(C)NCCC(=O)[O-]`, 119 µM.
As to `C[N+](C)(CCF)CCCC(=O)O`, the IC50 was 0.61 µM.
With `CCN(CCC(=O)[O-])[N+](C)(C)C`, the IC50 came to 2.8 µM.
Still for that read-out and setting: with `C[N+](C)(CBr)CCCC(=O)[O-]` the figure was over 1000 µM.
Regarding `CC[N+](C)(CC)NCCC(=O)O`, the IC50 is over 1000 µM.
Regarding `CC[N+](C)(C)NCCC(=O)[O-]`, the IC50 stood at 140 µM.
As for `C[N+](C)(C)CC(Cl)CC(=O)O` (stereo not given), the IC50 worked out at 459 µM.
The same measure, in the same setting: with `C[N+](C)(CCCC(=O)[O-])C1CCCC1` the figure was over 1000 µM; with `CCCC[N+](C)(C)CCCC(=O)[O-]`, over 1000 µM; with `C[N+](C)(C)CCCc1nnn[nH]1`, over 1000 µM.
For the molecule `CC(C)[N+](C)(C)CCCC(=O)[O-]`, the IC50 stood at 5.7 µM.
Take `C[N+](C)(C)C1CCCC(C(=O)[O-])C1` (stereo not given): the IC50 is over 1000 µM.
With `C[N+](C)(CCCl)CCCC(=O)O`, the IC50 came to 0.26 µM.
As for `C[N+](C)(CI)CCCC(=O)[O-]`, the IC50 was found to be 1000 µM.
Consider `C#CC[N+](C)(C)NCCC(=O)O`, for which the IC50 was determined as 24 µM.
`C[N+](C)(C)CCCCC(=O)[O-]`: the IC50 is over 1000 µM.
`CN(CCC(=O)[O-])[N+](C)(C)C`: the IC50 was 0.09 µM.
With `C[N+](C)(C)CCC[PH](=O)[O-]`, the IC50 stood at 0.52 µM.
As to `CC[N+](C)(C)CCCS(=O)(=O)[O-]` [ETHYL DIMETHYL AMMONIO PROPANE SULFONATE], the IC50 came to 6.7 µM.
`C[N+](C)(CCCC(=O)[O-])CC1CCC1`: the IC50 was over 1000 µM.
As for `CC(C)[N+](C)(C)NCCC(=O)[O-]`, the IC50 is over 1000 µM.
For `C#CC[N+](C)(C)CCCC(=O)[O-]`, the IC50 was found to be 1.4 µM.
As to `CC[N+](C)(C)N(C)CCC(=O)[O-]`, the IC50 is 7.2 µM.
On the same count and under the same terms, with `C[N+](C)(CCCC(=O)[O-])Cc1ccccc1` the figure was over 1000 µM.
For `C[N+]1(CCCC(=O)O)CCCC1`, the IC50 is 0.49 µM.
With `CC[N+](C)(C)CCC[PH](=O)[O-]`, the IC50 turned out to be 0.53 µM.
On to `C[N+](C)(C)CCCP(=O)(O)O`, for which the IC50 amounted to 0.1 µM.
As for `C[S+](C)CCCC(=O)[O-]`, the IC50 turned out to be 388 µM.

For another assay, the target named is T2, Gamma-butyrobetaine dioxygenase (Homo sapiens) (UniProt O75936).
T2 sequence (whole entry): T1 sequence (O75936 whole entry)
Nature of the assay: Ratio of mildronate IC50 to compound IC50 for human recombinant BBOX.
For `CC(CCC(=O)[O-])[N+](C)(C)C` (stereo not given), the Ratio IC50 is 3.
Turning to `C=C[N+](C)(C)NCCC(=O)[O-]`, the Ratio IC50 is 9.
On the same count and under the same terms, with `CN(CCC(=O)[O-])[N+](C)(C)C` the figure was 3.

Another assay deals with T1, Gamma-butyrobetaine dioxygenase. Nature of the assay: Binding affinity to purified human BBOX by isothermal titration calorimetry analysis. The method, boiled down: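 Human BBOX, purified and dialyzed, in 50 mM HEPES pH 7.4 with 100 mM KCl; cofactors and ligands dissolved in the same dialysate. N-oxalylglycine replaced 2-oxoglutarate and Ni(II) replaced Fe(II). Enzyme 26–75 μM per subunit. ITC at 25 °C: 0.2 μL first injection (discarded), then 19 × 2.0 μL. Dilution heats subtracted, low-c fitting, ≥3 repeats.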
Background: In ITC the heat of successive injections is recorded.
In general, Kd refers to the free concentration of one partner at which half of the binding sites on the other are occupied at equilibrium, for simple one-to-one binding. A lower Kd goes with tighter binding. As for `CC(CCC(=O)[O-])[N+](C)(C)C` (stereo not given), the Kd was 4.1 µM.
Molecule `CN(CCC(=O)[O-])[N+](C)(C)C` yielded a Kd of 9.3 µM.

(Values after ChEMBL document CHEMBL3232920, “Targeting carnitine biosynthesis: discovery of new inhibitors against γ-butyrobetaine hydroxylase” (J Med Chem, 2014).)
